In publication PMC4216208 (Journal of Medicinal Chemistry, 2014):
“Also recorded” adds a separate entry of the source.

What was measured:
EhCHT1 = experiment: Chitinase activity assay, Entamoeba histolytica chitinase; type: biochemical; settings: 10 μM final concentration
C. elegans = experiment: Bioaccumulation in C. elegans; type: in vitro ADME, Caenorhabditis elegans; settings: for accumulation in C. elegans (in words): late-stage L4 worms, 10 μM (2 nmol/mg worm), 6 h, LC-MS of homogenates; for worm concentration as share of the dose: at 6 h, dose 2 nmol/mg worm
In short: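 Synchronised C. elegans grown to late L4 on E. coli OP50 at 25 °C for 40 h, water-washed, and suspended in M9 at ~5−10 worms/μL. Dosed at 10 μM final (~2 nmol/mg worm) from DMSO stock, 6 or 12 h at rt. Washed in 0.1% SDS then water, frozen, lyophilised, weighed, extracted into cold MeOH/MeCN with internal standard. Quantified by LC-ESI-MS against blank-worm calibration; mean ± sd, n = 3.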

PfCHT1 = target: T1, PfCHT1 (Plasmodium falciparum, UniProt Q8I4R4); experiment: Chitinase activity assay, Plasmodium falciparum chitinase; type: biochemical; settings: 10 μM final concentration
T1 sequence (Q8I4R4 29-378): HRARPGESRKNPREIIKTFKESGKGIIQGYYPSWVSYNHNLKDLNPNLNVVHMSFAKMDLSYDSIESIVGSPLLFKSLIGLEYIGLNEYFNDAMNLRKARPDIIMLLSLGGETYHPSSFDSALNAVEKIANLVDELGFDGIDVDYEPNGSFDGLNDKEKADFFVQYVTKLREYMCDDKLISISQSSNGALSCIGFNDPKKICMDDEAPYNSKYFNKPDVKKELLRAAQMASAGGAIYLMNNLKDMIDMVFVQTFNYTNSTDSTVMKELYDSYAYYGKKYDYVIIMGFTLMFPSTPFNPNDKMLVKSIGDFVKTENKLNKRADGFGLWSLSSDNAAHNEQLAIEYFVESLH

BmCHT1 = target: T2, BmCHT1 (Brugia malayi, UniProt P29030); experiment: Chitinase activity assay, Brugia malayi chitinase; type: biochemical; settings: 10 μM final concentration
T2 sequence (P29030 23-504): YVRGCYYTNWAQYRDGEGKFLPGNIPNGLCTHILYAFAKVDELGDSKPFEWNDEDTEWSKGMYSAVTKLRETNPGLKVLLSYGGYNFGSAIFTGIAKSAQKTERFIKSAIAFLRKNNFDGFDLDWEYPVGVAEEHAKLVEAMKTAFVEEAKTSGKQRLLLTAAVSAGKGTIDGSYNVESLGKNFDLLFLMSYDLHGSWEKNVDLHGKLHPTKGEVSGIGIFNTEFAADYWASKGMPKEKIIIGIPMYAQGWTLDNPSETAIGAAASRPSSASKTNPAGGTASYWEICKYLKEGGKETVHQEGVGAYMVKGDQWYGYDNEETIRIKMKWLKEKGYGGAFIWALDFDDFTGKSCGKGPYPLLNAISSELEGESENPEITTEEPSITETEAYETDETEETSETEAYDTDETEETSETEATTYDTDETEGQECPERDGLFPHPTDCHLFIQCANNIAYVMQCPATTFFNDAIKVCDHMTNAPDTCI

OvCHT1 = target: T3, OvCHT1 (Onchocerca volvulus, UniProt Q25615); experiment: O. volvulus chitinase; type: biochemical; settings: for inhibition of OvCHT1 at single concentration: 10 μM final concentration, relative to control (0.5% DMSO in water)
T3 sequence (Q25615 22-497): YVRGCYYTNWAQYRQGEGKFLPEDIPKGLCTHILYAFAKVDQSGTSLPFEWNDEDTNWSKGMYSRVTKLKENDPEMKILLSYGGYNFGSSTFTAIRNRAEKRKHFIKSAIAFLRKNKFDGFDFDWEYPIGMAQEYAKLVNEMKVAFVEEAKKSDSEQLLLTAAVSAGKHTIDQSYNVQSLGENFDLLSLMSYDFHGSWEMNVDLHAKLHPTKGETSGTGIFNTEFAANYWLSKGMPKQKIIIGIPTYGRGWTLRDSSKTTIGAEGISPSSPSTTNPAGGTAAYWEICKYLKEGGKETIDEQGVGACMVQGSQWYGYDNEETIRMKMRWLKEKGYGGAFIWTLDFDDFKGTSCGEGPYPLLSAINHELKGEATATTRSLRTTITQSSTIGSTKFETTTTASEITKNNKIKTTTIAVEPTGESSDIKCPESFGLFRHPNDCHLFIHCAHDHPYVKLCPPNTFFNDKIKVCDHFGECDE

HEK 293T/17 cells [1] = experiment: Mitochondrial-uncoupling assay; type: cell-based, human; settings: 50 μM compound, TMRE staining
In short: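 HEK 293T/17 cells were trypsinised and suspended at 1−2 × 10^6 cells/mL in DMEM with 10% FBS, then given test compound (50 μM) or DMSO for 30 min at 37 °C. TMRE (~450 nM final) was added for 30 min in the dark at 37 °C. Cells were washed twice in 0.2% BSA/PBS, resuspended, and read by plate fluorescence (em 575 nm). Unstained and DMSO controls were included; mean ± sd, n = 3.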

HEK 293T/17 cells [2] = experiment: Cell viability assay; type: cell-based, human; settings: 1 and 10 μM, 24 h, MTS assay
In short: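 HEK 293T/17 cells (2 × 10^4) plated and held 24 h at 37 °C, then exposed to test compound at 1 and 10 μM final. Viability was read by MTS at 0.5 and 24 h after treatment.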

O. volvulus L3 larvae = experiment: O. volvulus L3 molting inhibition; type: cell-based, Onchocerca volvulus; settings: for inhibition at 1 µM: Onchocerca volvulus, read-out: inhibition of O. volvulus L3 molting
[3] = 10 μM, 24 h preincubation, molting assessed day 6

| inhibition of EhCHT1 at single concentration (EhCHT1) | accumulation in C. elegans (in words) (C. elegans) | inhibition of PfCHT1 at single concentration (PfCHT1) | inhibition of BmCHT1 at single concentration (BmCHT1) | inhibition of OvCHT1 at single concentration (OvCHT1) | SMILES | mitochondrial-uncoupling (protonophoric) activity (HEK 293T/17 cells [1]) | effect on O. volvulus L3 molting (O. volvulus L3 larvae; [3]) | further results |
| --- | --- | --- | --- | --- | --- | --- | --- | --- |
| sparing | accumulated in C. elegans | sparing | sparing | complete inhibition | O=C(Nc1ccc(-c2ccc(Cl)cc2)cc1)c1cc(I)cc(I)c1O [Compound 5c, N-(4′-Chloro-[1,1′-biphenyl]-4-yl)-2-hydroxy-3,5-diiodobenzamide] | – | – | – |
| – | – | – | – | – | O=C(Nc1ccc2ccccc2c1)c1cc(I)cc(I)c1 [Compound 4c, 3,5-Diiodo-N-(naphthalen-2-yl)benzamide] | loss of uncoupling activity | – | – |
| – | – | – | – | – | O=C(Nc1ccc(Oc2ccccc2)cc1)c1cc(I)cc(I)c1O [Compound 3a, 2-Hydroxy-3,5-diiodo-N-(4-phenoxyphenyl)benzamide] | mitochondrial-uncoupling activity | – | – |
| sparing | accumulated in C. elegans | sparing | sparing | complete inhibition | O=C(Nc1ccc(Oc2ccc(Cl)cc2)cc1)c1cc(I)cc(I)c1 [Compound 3j, N-(4-(4-Chlorophenoxy)phenyl)-3,5-diiodobenzamide] | loss of uncoupling activity; also recorded: devoid of protonophoric activity | – | – |
| – | accumulated in C. elegans | – | – | – | O=C(Nc1ccc2ccccc2c1)c1cc(I)cc(I)c1O [Compound 4a, 2-Hydroxy-3,5-diiodo-N-(naphthalen-2-yl)benzamide] | mitochondrial-uncoupling activity | completely abolished molting | effect on cell viability of HEK 293T/17 cells (HEK 293T/17 cells [2]): no considerable effect on cell viability; worm concentration as share of the dose (C. elegans): less than 50%; inhibition at 1 µM (O. volvulus L3 larvae): ≤ 84% |
| – | accumulated in C. elegans | – | – | – | COc1c(I)cc(I)cc1C(=O)Nc1ccc2ccccc2c1 [Compound 4b, 3,5-Diiodo-2-methoxy-N-(naphthalen-2-yl)benzamide] | loss of uncoupling activity; also recorded: devoid of protonophoric activity | inhibited molting | worm concentration as share of the dose (C. elegans): less than 50%; effect on O. volvulus L3 molting (O. volvulus L3 larvae; 1 μM): did not show any impact on molting |
| sparing | accumulated in C. elegans | sparing | sparing | complete inhibition | O=C(Nc1ccc(-c2ccccc2)cc1)c1cc(I)cc(I)c1O [Compound 5a, N-([1,1′-Biphenyl]-4-yl)-2-hydroxy-3,5-diiodobenzamide] | – | – | – |
| – | – | – | – | – | O=C(Nc1ccc(Oc2ccccc2)cc1)c1cc(I)cc(I)c1 [Compound 3e, 3,5-Diiodo-N-(4-phenoxyphenyl)benzamide] | loss of uncoupling activity | – | – |
| sparing | accumulated in C. elegans | sparing | sparing | complete inhibition | COc1c(I)cc(I)cc1C(=O)Nc1ccc(Oc2ccc(Cl)cc2)cc1 [Compound 3i, N-(4-(4-Chlorophenoxy)phenyl)-3,5-diiodo-2-methoxybenzamide] | loss of uncoupling activity; also recorded: devoid of protonophoric activity | only marginal inhibition | effect on O. volvulus L3 molting (O. volvulus L3 larvae; 100 μM): completely hindered L3 molting |
| – | – | – | – | – | COc1c(I)cc(I)cc1C(=O)N(C)c1ccc(Oc2ccccc2)cc1 [Compound 3d, 3,5-Diiodo-2-methoxy-N-methyl-N-(4-phenoxyphenyl)benzamide] | loss of uncoupling activity | – | – |
| – | – | – | – | – | COc1c(I)cc(I)cc1C(=O)Nc1ccc(Oc2ccccc2)cc1 [Compound 3b, 3,5-Diiodo-2-methoxy-N-(4-phenoxyphenyl)benzamide] | loss of uncoupling activity | – | – |
| – | – | – | – | – | COc1c(I)cc(I)cc1C(=O)O [Compound 6b, 3,5-Diiodo-2-methoxybenzoic Acid] | neither an OvCHT1 inhibitor nor a protonophore | no inhibition on molting | OvCHT1 inhibitor or not (in words) (OvCHT1): neither an OvCHT1 inhibitor nor a protonophore |
| sparing | accumulated in C. elegans | sparing | sparing | complete inhibition | O=C(Nc1ccc(Oc2ccc(Cl)cc2)cc1)c1cc(I)cc(I)c1O [Compound 3h, N-(4-(4-Chlorophenoxy)phenyl)-2-hydroxy-3,5-diiodobenzamide] | mitochondrial-uncoupling activity | completely abolished molting | effect on cell viability of HEK 293T/17 cells (HEK 293T/17 cells [2]): no considerable effect on cell viability; inhibition at 1 µM (O. volvulus L3 larvae): ≤ 84% |
| – | – | – | – | – | CN(C(=O)c1cc(I)cc(I)c1O)c1ccc(Oc2ccccc2)cc1 [Compound 3c, 2-Hydroxy-3,5-diiodo-N-methyl-N-(4-phenoxyphenyl)benzamide] | eradicated protonophoric activity | – | – |

| SMILES | inhibition of EhCHT1 at single concentration (EhCHT1) | accumulation in C. elegans (in words) (C. elegans) | inhibition of PfCHT1 at single concentration (PfCHT1) | inhibition of BmCHT1 at single concentration (BmCHT1) | inhibition of OvCHT1 at single concentration (OvCHT1) | mitochondrial-uncoupling (protonophoric) activity (HEK 293T/17 cells [1]) | effect on O. volvulus L3 molting (O. volvulus L3 larvae; [3]) | further results |
| --- | --- | --- | --- | --- | --- | --- | --- | --- |
| O=C(Nc1ccc(Oc2ccc(Cl)cc2)c(Cl)c1)c1cc(I)cc(I)c1O [Compound 3m, rafoxanide, reference compound] | sparing | accumulated in C. elegans | sparing | sparing | complete inhibition | good mitochondrial-uncoupling activity | completely abolished molting | effect on cell viability of HEK 293T/17 cells (HEK 293T/17 cells [2]): no considerable effect on cell viability; worm level as share of the initial dose (C. elegans; at 6 and 12 h, initial dose 2 nmol/mg worm): > 75%; inhibition of O. volvulus L3 molting (O. volvulus L3 larvae; 1 μM, 24 h preincubation, molting assessed day 6): up to 84% |
| N#CC(C#N)=NNc1cccc(Cl)c1 [CCCP, carbonyl cyanide m-chlorophenyl hydrazone, reference compound] | – | accumulated in C. elegans | – | – | – | a protonophore only | fully inhibited the molting | effect on O. volvulus L3 molting (O. volvulus L3 larvae; 1 μM): did not show any impact on molting |
